“Also recorded” adds a separate entry of the source.
Experiments:
human NET (hNET) = human NET (hNET) (Homo sapiens, UniProt P23975); assay: In vitro competition binding vs [3H]nisoxetine in transfected HEK-293 cells
NET [1] = conditions: rats, 60 min post injection; cited from earlier work
NET [2] = conditions: cited from earlier work
NET [3] = conditions: cynomolgus monkeys and human; cited from earlier work
NET [4] = target: T1, NET (Macaca mulatta, UniProt Q9MYW8); assay: MicroPET imaging in anesthetized rhesus monkeys; assay type: in vivo, rhesus monkey; conditions: for Peak ratio of uptake cerebellum to caudate / Peak ratio of uptake midbrain to caudate / Peak ratio of uptake thalamus to caudate: time not stated; for time of peak uptake in all regions of interest: followed by fast washout
T1 sequence (Q9MYW8 1-617): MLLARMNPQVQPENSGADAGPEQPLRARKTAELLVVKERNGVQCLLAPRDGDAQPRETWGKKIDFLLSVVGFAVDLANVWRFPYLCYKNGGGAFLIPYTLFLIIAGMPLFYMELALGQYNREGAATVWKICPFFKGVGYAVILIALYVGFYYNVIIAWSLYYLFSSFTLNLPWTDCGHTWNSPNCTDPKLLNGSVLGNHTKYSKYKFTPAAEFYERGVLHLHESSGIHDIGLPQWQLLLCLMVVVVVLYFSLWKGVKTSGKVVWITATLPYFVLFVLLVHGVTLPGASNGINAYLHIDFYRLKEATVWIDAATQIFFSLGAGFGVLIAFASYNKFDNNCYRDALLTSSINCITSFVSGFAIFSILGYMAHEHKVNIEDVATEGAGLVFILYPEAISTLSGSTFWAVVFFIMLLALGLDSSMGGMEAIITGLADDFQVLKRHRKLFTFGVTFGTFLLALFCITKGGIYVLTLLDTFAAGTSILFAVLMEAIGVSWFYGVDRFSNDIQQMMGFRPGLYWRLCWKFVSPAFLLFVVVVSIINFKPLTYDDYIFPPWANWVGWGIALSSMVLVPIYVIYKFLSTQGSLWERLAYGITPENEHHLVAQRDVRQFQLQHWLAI

NET [5] = target: T1, NET; assay: PET imaging in awake rhesus monkeys; assay type: in vivo, rhesus monkey; conditions: for effect of isoflurane anesthesia / awake state on binding kinetics: awake vs anesthetized monkeys
human SERT (hSERT) = human SERT (hSERT) (Homo sapiens, UniProt P31645); assay: In vitro competition binding vs [3H]citalopram in transfected HEK-293 cells; conditions: Ki ratio relative to 1
human SERT (hSERT), sequence (P31645 whole entry): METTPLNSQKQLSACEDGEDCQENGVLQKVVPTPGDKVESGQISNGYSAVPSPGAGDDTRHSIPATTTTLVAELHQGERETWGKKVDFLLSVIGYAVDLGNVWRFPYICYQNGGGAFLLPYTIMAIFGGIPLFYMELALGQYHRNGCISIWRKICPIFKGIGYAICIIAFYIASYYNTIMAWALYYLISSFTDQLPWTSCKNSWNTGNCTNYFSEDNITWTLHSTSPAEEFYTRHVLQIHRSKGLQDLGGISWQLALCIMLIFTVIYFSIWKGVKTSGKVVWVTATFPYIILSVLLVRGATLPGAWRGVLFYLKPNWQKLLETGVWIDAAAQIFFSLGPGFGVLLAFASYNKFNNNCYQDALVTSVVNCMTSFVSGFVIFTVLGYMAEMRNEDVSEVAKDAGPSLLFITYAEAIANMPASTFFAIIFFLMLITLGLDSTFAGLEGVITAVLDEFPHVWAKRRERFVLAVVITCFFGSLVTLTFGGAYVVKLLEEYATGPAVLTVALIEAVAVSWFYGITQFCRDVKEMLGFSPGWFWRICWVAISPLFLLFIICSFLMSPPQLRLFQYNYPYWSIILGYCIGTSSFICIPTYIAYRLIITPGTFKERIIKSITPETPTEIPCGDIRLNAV

[6] = Lipophilicity measurement; assay type: physicochemical; conditions: relative to 1
In short: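 Radiolabeled test compound (~5–10 µCi) was added to 2 mL 1-octanol plus 2 mL 0.02 M sodium phosphate buffer (pH 7.4), vortexed 10 min at room temperature, then centrifuged 5 min. A 0.5 mL sample of each layer was gamma-counted and decay corrected. log P7.4 = log(octanol counts/buffer counts) per replicate; three replicates averaged.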

[7] = after injection, baseline, anesthetized
[8] = postinjection, baseline, anesthetized

human NET (hNET), sequence (P23975 whole entry): as the sequence (Q9MYW8 1-617) above, with S15N, A19T, V246I, I410V, I427V, G452S, V606I counted along it

COc1ccccc1O[C@@H](c1ccccc1)[C@@H]1CNCCO1 [(S,S)-MeNER, reference compound]
NET selectivity DAT/NET (human NET (hNET); ratio of Ki values): >2000

[11CH3]Oc1ccccc1O[C@@H](c1ccccc1)[C@@H]1CNCCO1 [(S,S)-[^11C]MeNER]
hypothalamus-to-striatum uptake ratio (NET [1]): 2.5 | ratios of uptake in NET-rich brain regions to striatum (NET [2]; 90 min postinjection): 1.4–1.6 | thalamus-to-striatum uptake ratios (NET [2]; cynomolgus monkeys and baboons): 1.4–1.6

[2H]C([2H])([18F])Oc1ccccc1O[C@@H](c1ccccc1)[C@H]1CNCCO1 [(S,S)-[^18F]FMeNER-D2]
thalamus-to-striatum binding ratio (NET [3]): ~ 1.5

[11CH3]c1ccccc1O[C@@H](c1ccccc1)[C@@H]1CNCCO1 [[^11C]1]
highest ratios of uptake in NET-rich regions to that in caudate (NET [4]; 45 min, anesthetized): 1.30–1.45 | Ratio of uptake pons to caudate (peak) (NET [4]; 45 min, baseline, anesthetized): 1.40 | time of peak uptake of radioactivity in thalamus and pons (NET [4]; [7]): 15.5 to 27.5 min | time to specific binding peak equilibrium (quasi-equilibrium) (NET [4]; after injection, both anesthetized and awake states): less than 1 h | half-time for clearance from peak uptake (T1/2), thalamus and pons (NET [4]; baseline, anesthetized): ~ 105 min | time of peak uptake in caudate (NET [4]; [8]): 18 to 35 min | time of peak uptake in midbrain and cerebellum (NET [4]; [8]): 9.5 to 18.5 min | effect of isoflurane anesthesia / awake state on binding kinetics (NET [5]): not significantly altered | time of peak uptake (NET [5]; both awake and anesthetized monkey studies): 17.5 to 35 min

[11CH3]c1ccccc1S[C@@H](c1ccccc1)[C@@H]1CNCCO1 [[^11C]4]
displacement of radioactivity in the caudate in chase study with SERT ligand (NET [4]; (R,S)-citalopram HBr 1.5 mg/kg 40 min after injection): no displacement | time of peak uptake of radioactivity in thalamus and midbrain (NET [4]; [7]): 27.5 to 45 min | washout T1/2, thalamus and midbrain (NET [4]; baseline, anesthetized): ~ 160 min | effect of isoflurane anesthesia / awake state on binding kinetics (NET [5]): markedly decreased; also recorded: greatly decreased

[18F]CCOc1ccccc1OC(c1ccccc1)C1CNCCO1 (centres unmarked) [[^18F]2]
Peak ratio of uptake cerebellum to caudate (NET [4]; baseline, anesthetized): 1.05 | Peak ratio of uptake midbrain to caudate (NET [4]; baseline, anesthetized): 1.13 | Peak ratio of uptake thalamus to caudate (NET [4]; baseline, anesthetized): 1.13 | time of peak uptake in all regions of interest (NET [4]; baseline, anesthetized): 15 min

[18F]CCCOc1ccccc1OC(c1ccccc1)C1CNCCO1 (centres unmarked) [[^18F]3]
Peak ratio of uptake cerebellum to caudate (NET [4]; baseline, anesthetized): 0.95 | Peak ratio of uptake midbrain to caudate (NET [4]; baseline, anesthetized): 1.18 | Peak ratio of uptake thalamus to caudate (NET [4]; baseline, anesthetized): 1.18 | time of peak uptake in all regions of interest (NET [4]; baseline, anesthetized): 15 min

Cc1ccccc1S[C@@H](c1ccccc1)[C@@H]1CNCCO1 [compound 4, (2S,3S)-2-[α-(2-Methylphenylthio)phenylmethyl]morpholine]
times more potent than 1 for the NET (human NET (hNET); Ki ratio relative to 1): 3.4 times | times more potent than 1 for the SERT (human SERT (hSERT)): 6.5 times | increase of log P7.4 on substitution of oxygen by sulfur [6]: 0.43

From PMC2746395 (Journal of medicinal chemistry, 2009)
